ChEMBL document CHEMBL4229410, “Facile construction of fused benzimidazole-isoquinolinones that induce cell-cycle arrest and apoptosis in colorectal cancer cells” (Bioorg Med Chem, 2018)
pKd: −log10 of the molar value. The source made the active and inactive calls. The calls are words filed in the database; no cut-off is given here.

How the values were obtained:
[1] = test system: SW-620; assay: Antiproliferative activity against human SW620 cells after 48 hrs by BrdU/DAPI staining based immunofluorescence assay; assay type: functional, cell-based
How it was run: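 Cells seeded at 20,000 per well after reaching 80% confluence; exposed 48 h to 0, 25, 50, 75 μM, then 10 μM BrdU for 2 h. Paraformaldehyde fixation, 2 M HCl 30 min, 10% goat serum block, anti-BrdU primary overnight at 4 °C, secondary 120 min at room temperature, DAPI 300 nM. Fluorescence microscopy; percent BrdU-positive nuclei, mean ± SD of three independent experiments.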

[2] = test system: SW-620; assay: Cell cycle arrest in human SW620 cells assessed as accumulation at G1-phase at 75 uM after 48 hrs by propidium iodide staining based flow cytometry (reference value: 40.56%); assay type: functional
[3] = test system: SW-620; assay: Induction of apoptosis in human SW620 cells assessed as late apoptotic cells at 50 uM after 48 hrs by Annexin-V-FITC/propidium iodide staining based flow cytometry (reference value: 1.2%); assay type: functional
[4] = test system: SW-620; assay: Induction of apoptosis in human SW620 cells assessed as necrotic cells at 50 uM after 48 hrs by Annexin-V-FITC/propidium iodide staining based flow cytometry (reference value: 0.9%); assay type: functional
[5] = test system: HT-29; assay: Effect on total mTOR expression in human HT-29 cells up to 75 uM after 48 hrs by Western blot analysis; assay type: ADME, cell-based; conditions: ht-29, 48 h
How it was run: (§1)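 HT29 or SW620 cells were treated at 0, 25, 50 and 75 μM for 48 h and lysed in RIPA with protease and phosphatase inhibitors. Protein was quantified by BCA. 50 μg lysate was run on 8–15% SDS-PAGE and transferred to PVDF. Blocking was 5% BSA/TBST for 2 h; primary antibodies were applied overnight at 4 °C, then HRP secondary 1 h at room temperature.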

[6] = test system: SW-620; assay: Effect on total 4EBP1 expression in human SW620 cells up to 75 uM after 48 hrs by Western blot analysis; assay type: ADME, cell-based; conditions: sw-620, 48 h; how it was run: as §1
[7] = test system: HT-29; assay: Inhibition of PI3K/AKT signaling pathway in human HT-29 cells assessed as reduction in mTOR phosphorylation up to 75 uM after 48 hrs by Western blot analysis; assay type: cell-based
[8] = test system: HT-29; assay: Inhibition of PI3K in human HT-29 cells assessed as reduction in AKT phosphorylation at T308 residue up to 75 uM after 48 hrs by Western blot analysis; assay type: cell-based
[9] = target: Serine/threonine-protein kinase mTOR (Homo sapiens) (UniProt P42345); assay: Inhibition of mTOR in human SW620 cells assessed as reduction in 4EBP1 phosphorylation up to 75 uM after 48 hrs by Western blot analysis; assay type: cell-based
[10] = test system: Tyrosine-protein kinase ABL1 (Homo sapiens), P00519 [E255K]; assay: Inhibition of human phosphorylated ABL1 E255K mutant (S229 to K512 residues) expressed in mammalian expression system assessed as residual activity at 5 uM by KINOMEscan assay relative to control
[11] = target: Bone morphogenetic protein receptor type-2 (Homo sapiens) (UniProt Q13873); assay: Inhibition of human BMPR2 (R179 to Q526 residues) expressed in mammalian expression system assessed as residual activity at 5 uM by KINOMEscan assay relative to control
[12] = target: T1, Serine/threonine-protein kinase B-raf (Homo sapiens, UniProt P15056); assay: Inhibition of human BRAF (S429 to E741 residues) expressed in mammalian expression system assessed as residual activity at 5 uM by KINOMEscan assay relative to control
[13] = target: Serine/threonine-protein kinase DCLK1 (Homo sapiens) (UniProt O15075); assay: Inhibition of partial length human DCAMKL1 (L270 to A662 residues) expressed in mammalian expression system assessed as residual activity at 5 uM by KINOMEscan assay relative to control
[14] = target: T2, Mitogen-activated protein kinase 3 (Homo sapiens, UniProt P27361); assay: Inhibition of full length human ERK1 (M1 to P379 residues) expressed in bacterial expression system assessed as residual activity at 5 uM by KINOMEscan assay relative to control
[15] = target: Receptor-type tyrosine-protein kinase FLT3 (Homo sapiens) (UniProt P36888); assay: Inhibition of human FLT3 (V592 to Y969 residues) expressed in bacterial expression system assessed as residual activity at 5 uM by KINOMEscan assay relative to control
[16] = target: Insulin-like growth factor 1 receptor (Homo sapiens, UniProt P08069); assay: Inhibition of human IGF1R (L972 to D1294 residues) expressed in bacterial expression system assessed as residual activity at 5 uM by KINOMEscan assay relative to control
[17] = target: Dual specificity mitogen-activated protein kinase kinase 2 (Homo sapiens, UniProt P36507); assay: Inhibition of full length human MEK2 (M1 to V400 residues) expressed in mammalian expression system assessed as residual activity at 5 uM by KINOMEscan assay relative to control
[18] = target: Hepatocyte growth factor receptor (Homo sapiens, UniProt P08581); assay: Inhibition of human MET (D1010 to S1367 residues) expressed in bacterial expression system assessed as residual activity at 5 uM by KINOMEscan assay relative to control
[19] = target: Serine/threonine-protein kinase PLK3 (Homo sapiens, UniProt Q9H4B4); assay: Inhibition of partial length human PLK3 (A42 to L334 residues) expressed in mammalian expression system assessed as residual activity at 5 uM by KINOMEscan assay relative to control
[20] = target: T1, Serine/threonine-protein kinase B-raf; assay: Binding affinity to human BRAF (S429 to E741 residues) expressed in mammalian expression system by KINOMEscan assay
[21] = target: Cyclin-dependent kinase 19 (Homo sapiens, UniProt Q9BWU1); assay: Binding affinity to human CDK11 (M1 to N360 residues) expressed in bacterial expression system by KINOMEscan assay
[22] = target: T2, Mitogen-activated protein kinase 3; assay: Binding affinity to full length human ERK1 (M1 to P379 residues) expressed in bacterial expression system by KINOMEscan assay
[23] = target: Inhibitor of nuclear factor kappa-B kinase subunit alpha (Homo sapiens, UniProt O15111); assay: Binding affinity to full length human IKKalpha (M1 to E745 residues) expressed in mammalian expression system by KINOMEscan assay
[24] = target: Phosphatidylinositol 4-phosphate 3-kinase C2 domain-containing subunit beta (Homo sapiens, UniProt O00750); assay: Binding affinity to human PIK3C2B (M1 to L1634 residues) expressed in mammalian expression system by KINOMEscan assay
[25] = target: Rho-associated protein kinase 2 (Homo sapiens, UniProt O75116); assay: Binding affinity to human ROCK2 (M1 to T431 residues) expressed in mammalian expression system by KINOMEscan assay
[26] = target: TGF-beta receptor type-1 (Homo sapiens, UniProt P36897); assay: Binding affinity to human TGFBR1 (D179 to M503 residues) expressed in bacterial expression system by KINOMEscan assay
[27] = target: Vascular endothelial growth factor receptor 2 (Homo sapiens, UniProt P35968); assay: Binding affinity to human VEGFR2 (R787 to P1253 residues) expressed in mammalian expression system by KINOMEscan assay

T2 sequence (P27361 whole entry, the tested form may be a part): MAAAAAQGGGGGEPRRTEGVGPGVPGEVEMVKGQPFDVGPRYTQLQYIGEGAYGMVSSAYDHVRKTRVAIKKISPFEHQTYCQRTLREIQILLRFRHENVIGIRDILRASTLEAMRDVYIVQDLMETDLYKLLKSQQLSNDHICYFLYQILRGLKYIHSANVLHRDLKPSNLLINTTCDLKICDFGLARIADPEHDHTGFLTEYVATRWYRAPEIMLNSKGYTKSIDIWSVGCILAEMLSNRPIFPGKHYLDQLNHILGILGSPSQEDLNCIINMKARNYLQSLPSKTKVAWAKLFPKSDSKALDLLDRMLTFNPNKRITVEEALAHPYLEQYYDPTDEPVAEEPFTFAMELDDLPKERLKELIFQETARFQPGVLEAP
T1 sequence (P15056 whole entry, the tested form may be a part): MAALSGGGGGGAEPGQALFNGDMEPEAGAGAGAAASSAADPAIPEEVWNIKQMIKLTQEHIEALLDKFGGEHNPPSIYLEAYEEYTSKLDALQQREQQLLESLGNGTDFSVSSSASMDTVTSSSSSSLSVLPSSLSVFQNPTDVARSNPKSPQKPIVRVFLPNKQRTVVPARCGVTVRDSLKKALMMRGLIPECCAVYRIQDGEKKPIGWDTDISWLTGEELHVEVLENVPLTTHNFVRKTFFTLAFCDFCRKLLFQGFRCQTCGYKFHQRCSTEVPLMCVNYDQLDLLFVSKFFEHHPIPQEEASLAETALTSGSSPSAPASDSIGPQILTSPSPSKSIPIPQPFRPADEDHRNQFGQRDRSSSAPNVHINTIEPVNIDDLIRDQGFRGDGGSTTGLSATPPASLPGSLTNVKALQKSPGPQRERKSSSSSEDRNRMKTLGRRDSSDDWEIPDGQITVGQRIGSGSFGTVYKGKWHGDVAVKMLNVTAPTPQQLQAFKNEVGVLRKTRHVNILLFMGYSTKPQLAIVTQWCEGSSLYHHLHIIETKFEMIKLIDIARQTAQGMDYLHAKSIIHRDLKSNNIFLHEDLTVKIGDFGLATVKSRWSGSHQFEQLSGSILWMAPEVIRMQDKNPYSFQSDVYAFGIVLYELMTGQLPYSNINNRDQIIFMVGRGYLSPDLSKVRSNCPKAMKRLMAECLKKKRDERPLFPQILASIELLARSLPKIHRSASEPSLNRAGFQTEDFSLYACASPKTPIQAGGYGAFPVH
Insulin-like growth factor 1 receptor, sequence (P08069 31-736 limits assumed): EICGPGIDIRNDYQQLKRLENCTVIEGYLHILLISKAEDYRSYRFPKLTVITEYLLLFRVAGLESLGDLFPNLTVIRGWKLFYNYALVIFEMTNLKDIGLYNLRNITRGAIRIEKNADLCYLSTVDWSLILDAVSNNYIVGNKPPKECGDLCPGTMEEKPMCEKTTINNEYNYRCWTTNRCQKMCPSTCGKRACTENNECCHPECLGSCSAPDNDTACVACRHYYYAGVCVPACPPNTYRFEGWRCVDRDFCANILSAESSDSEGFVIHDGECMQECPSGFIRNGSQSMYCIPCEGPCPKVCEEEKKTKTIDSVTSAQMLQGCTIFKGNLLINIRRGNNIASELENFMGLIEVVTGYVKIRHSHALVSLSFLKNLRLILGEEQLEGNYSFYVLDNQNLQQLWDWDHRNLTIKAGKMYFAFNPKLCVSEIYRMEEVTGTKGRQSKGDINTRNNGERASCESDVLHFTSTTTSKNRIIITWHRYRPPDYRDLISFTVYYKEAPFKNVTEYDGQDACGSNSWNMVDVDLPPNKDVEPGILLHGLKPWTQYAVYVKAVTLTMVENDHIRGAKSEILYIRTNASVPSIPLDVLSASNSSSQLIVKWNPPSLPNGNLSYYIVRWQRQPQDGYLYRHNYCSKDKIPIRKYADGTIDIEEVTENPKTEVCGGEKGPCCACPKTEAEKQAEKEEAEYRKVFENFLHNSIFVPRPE
Insulin-like growth factor 1 receptor, sequence (P08069 741-1367 limits assumed): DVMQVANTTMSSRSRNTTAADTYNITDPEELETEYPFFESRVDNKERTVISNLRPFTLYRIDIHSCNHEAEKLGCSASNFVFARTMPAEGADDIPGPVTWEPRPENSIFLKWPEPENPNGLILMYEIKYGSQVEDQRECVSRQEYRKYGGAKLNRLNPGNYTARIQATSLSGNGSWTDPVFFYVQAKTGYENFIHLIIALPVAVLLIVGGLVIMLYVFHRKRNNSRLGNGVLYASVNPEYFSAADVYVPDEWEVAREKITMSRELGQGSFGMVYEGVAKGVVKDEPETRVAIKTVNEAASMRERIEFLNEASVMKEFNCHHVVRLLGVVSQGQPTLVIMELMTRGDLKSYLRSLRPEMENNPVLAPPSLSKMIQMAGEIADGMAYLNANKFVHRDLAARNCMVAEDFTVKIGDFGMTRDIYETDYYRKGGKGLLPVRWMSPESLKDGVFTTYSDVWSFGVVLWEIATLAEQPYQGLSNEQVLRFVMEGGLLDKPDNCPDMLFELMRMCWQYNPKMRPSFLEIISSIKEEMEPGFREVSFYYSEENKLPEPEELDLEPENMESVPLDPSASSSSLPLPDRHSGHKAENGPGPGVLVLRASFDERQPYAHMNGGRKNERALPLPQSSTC
Tyrosine-protein kinase ABL1 (Homo sapiens), P00519 [E255K], sequence (P00519 whole entry E255K, the tested form may be a part): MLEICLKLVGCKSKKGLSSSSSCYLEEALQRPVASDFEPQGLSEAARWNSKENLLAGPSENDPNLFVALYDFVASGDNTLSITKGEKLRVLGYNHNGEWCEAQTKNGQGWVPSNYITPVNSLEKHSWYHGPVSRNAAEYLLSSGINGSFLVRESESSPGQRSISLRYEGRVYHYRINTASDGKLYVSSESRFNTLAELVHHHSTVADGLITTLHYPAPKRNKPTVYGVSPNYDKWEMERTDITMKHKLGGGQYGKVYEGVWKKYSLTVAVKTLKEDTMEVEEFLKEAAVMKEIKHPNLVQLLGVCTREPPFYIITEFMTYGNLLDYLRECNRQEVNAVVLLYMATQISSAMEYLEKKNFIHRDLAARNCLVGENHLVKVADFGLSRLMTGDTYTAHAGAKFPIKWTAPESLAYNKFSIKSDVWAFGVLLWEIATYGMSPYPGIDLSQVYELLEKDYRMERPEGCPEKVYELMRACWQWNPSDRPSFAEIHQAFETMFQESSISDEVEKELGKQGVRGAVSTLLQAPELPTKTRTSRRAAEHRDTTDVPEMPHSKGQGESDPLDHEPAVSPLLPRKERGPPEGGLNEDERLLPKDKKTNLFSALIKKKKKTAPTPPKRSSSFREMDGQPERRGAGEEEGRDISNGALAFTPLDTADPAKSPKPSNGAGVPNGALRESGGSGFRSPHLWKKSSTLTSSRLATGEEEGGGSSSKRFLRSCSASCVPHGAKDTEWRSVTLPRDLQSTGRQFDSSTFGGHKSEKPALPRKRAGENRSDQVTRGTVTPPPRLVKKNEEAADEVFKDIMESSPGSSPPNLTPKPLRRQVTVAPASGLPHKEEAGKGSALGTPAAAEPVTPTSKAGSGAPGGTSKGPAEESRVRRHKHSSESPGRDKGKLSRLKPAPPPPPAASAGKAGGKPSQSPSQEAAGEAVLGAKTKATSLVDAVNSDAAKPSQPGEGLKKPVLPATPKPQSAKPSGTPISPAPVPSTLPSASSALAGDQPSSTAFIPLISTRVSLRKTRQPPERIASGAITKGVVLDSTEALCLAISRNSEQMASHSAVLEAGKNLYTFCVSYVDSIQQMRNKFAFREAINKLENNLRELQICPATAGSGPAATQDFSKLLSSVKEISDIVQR
Serine/threonine-protein kinase DCLK1 (Homo sapiens), sequence (O15075 whole entry, the tested form may be a part): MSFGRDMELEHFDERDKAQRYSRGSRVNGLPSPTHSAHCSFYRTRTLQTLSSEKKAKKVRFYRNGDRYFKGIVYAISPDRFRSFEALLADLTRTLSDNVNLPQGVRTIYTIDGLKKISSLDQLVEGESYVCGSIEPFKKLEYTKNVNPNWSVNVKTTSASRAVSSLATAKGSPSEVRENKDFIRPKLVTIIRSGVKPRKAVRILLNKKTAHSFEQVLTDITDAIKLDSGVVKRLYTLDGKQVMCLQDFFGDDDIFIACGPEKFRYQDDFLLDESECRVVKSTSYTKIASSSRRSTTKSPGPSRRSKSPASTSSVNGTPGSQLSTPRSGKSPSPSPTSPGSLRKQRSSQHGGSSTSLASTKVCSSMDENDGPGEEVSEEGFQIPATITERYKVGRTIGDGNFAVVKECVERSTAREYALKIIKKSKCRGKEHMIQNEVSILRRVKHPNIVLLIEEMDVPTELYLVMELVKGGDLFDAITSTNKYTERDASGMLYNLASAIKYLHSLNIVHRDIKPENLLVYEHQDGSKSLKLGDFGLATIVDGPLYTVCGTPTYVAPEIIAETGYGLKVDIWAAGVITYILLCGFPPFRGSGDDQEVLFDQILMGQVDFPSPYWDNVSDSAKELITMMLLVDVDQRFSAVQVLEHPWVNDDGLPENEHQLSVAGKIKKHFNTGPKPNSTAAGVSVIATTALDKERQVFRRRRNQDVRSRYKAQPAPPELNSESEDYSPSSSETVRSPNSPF
Serine/threonine-protein kinase PLK3, sequence (Q9H4B4 whole entry, looked up, the tested form may be a part): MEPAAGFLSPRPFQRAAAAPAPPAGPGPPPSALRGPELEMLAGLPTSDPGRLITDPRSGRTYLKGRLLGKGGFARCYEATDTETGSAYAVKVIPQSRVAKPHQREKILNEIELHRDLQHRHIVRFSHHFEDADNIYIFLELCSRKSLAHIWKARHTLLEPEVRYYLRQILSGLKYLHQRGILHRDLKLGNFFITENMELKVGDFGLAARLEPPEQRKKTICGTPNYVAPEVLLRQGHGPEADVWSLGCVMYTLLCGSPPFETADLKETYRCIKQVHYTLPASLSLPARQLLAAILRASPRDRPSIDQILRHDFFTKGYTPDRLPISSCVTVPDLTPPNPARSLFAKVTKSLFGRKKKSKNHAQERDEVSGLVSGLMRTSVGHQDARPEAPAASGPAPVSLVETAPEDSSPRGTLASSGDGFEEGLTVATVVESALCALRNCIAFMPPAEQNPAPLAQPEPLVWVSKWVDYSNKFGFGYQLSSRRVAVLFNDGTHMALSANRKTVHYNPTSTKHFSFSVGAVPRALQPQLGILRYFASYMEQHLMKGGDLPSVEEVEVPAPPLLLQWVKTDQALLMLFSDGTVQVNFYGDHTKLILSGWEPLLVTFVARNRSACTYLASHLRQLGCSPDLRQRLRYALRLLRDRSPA

CC(C)CN(C(=O)c1cccnc1)c1c2ccccc2c(=O)n2c1[nH]c1ccccc12
Activity [1]: Dose-dependent effect | Activity [2]: 31.67% | Activity [3]: 12.1% | Activity [4]: 5.5% | Activity [5]: Non-Toxic | Activity [6]: Non-Toxic | inhibition [7]: Active | inhibition [8]: Active | inhibition [9]: Active | Activity [10]: 69% | Activity [11]: 100% | Activity [12]: 82% | Activity [13]: 74% | Activity [14]: 82% | Activity [15]: 98% | Activity [16]: 100% | Activity [17]: 82% | Activity [18]: 86% | Activity [19]: 87% | pKd [20]: ≤ 5.30 | pKd [21]: ≤ 5.30 | pKd [22]: ≤ 5.30 | pKd [23]: ≤ 5.30 | pKd [24]: ≤ 5.30 | pKd [25]: ≤ 5.30 | pKd [26]: ≤ 5.30 | pKd [27]: ≤ 5.30
